Measured values from publication PMC5760267 (ChemMedChem, 2016).

Target: human immunoproteasome β5i (Homo sapiens, UniProt P20618+P28062)
Assay: IC50 against β5i
Assay type: biochemical
Conditions: for SIapp: apparent selectivity index = IC50β5c / IC50β5i: β5i over β5c; for reduction of potency against β5i: relative to the P1-β-Ala parents PKS2251 and PKS2252, respectively
Method in brief: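 Human immunoproteasome β5i activity was read as ac-ANW-AMC hydrolysis, and constitutive β5c activity as suc-LLVY-AMC hydrolysis. IC50s were determined by a previously reported method. Apparent selectivity index = IC50β5c / IC50β5i. Data reported as mean ± SEM.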

Compound	SIapp: apparent selectivity index = IC50β5c / IC50β5i	reduction of potency against β5i [fold]
Cc1cc(C(=O)N[C@@H](CC(=O)NC(C)(C)C)C(=O)N[C@@H](C)CC(=O)NCc2cccc3ccccc23)no1 [PKS2249]	465	
C[C@@H](CC(=O)NCc1cccc2ccccc12)NC(=O)[C@H](CC(=O)NC(C)(C)C)NC(=O)CCc1ccccc1 [PKS2251]	1333	
Cc1ccc(S(=O)(=O)N[C@@H](CC(=O)NC(C)(C)C)C(=O)N[C@@H](C)CC(=O)NCc2cccc3ccccc23)cc1 [PKS2252]	13600	

Now from value to compound:

SIapp: apparent selectivity index = IC50β5c / IC50β5i	reduction of potency against β5i [fold]	Compound
	58	C[C@H](NC(=O)C[C@H](CC(=O)NC(C)(C)C)NC(=O)CCc1ccccc1)C(=O)NCc1cccc2ccccc12 [PKS2278]
2521	2.5	Cc1ccc(S(=O)(=O)N[C@H](CC(=O)N[C@@H](C)C(=O)NCc2cccc3ccccc23)CC(=O)NC(C)(C)C)cc1 [PKS2279]
